In ChEMBL document CHEMBL2202989, “New adamantane phenylalkylamines with σ-receptor binding affinity and anticancer activity, associated with putative antagonism of neuropathic pain” (J Med Chem, 2012):

Key:
[1] = tested on: OVCAR-5; experiment: Growth inhibition of human OVCAR5 cells after 48 hrs by SRB assay; type: functional; details: OVCAR-5, 48 h; for CC50: read-out: LC50 (the source's name)
How it was run: (§1)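 Cells grown in RPMI 1640 with 5% heat-inactivated FCS, 2 mM L-glutamine and antibiotics, 37 °C, 5% CO2. Seeded at 3500–30000 cells/well and left 24 h before dosing. DMSO solutions added at 10-fold dilutions from 100 to 0.01 μM for 48 h. Cells TCA-fixed and SRB-stained, absorbance read at 540 nm; GI50 derived against the time-zero plate.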

[2] = tested on: BXPC-3; experiment: Growth inhibition of human BxPC3 cells after 48 hrs by SRB assay; type: functional; details: BXPC-3, 48 h; how it was run: as §1
[3] = tested on: U-251; experiment: Growth inhibition of human U251 cells after 48 hrs by SRB assay; type: functional; details: U-251, 48 h; for CC50: read-out: LC50 (the source's name); how it was run: as §1
[4] = tested on: SK-HEP1; experiment: Growth inhibition of human SKHEP1 cells after 48 hrs by SRB assay; type: functional; details: SK-HEP1, 48 h; for CC50: read-out: LC50 (the source's name); how it was run: as §1
[5] = tested on: DU-145; experiment: Growth inhibition of human DU145 cells after 48 hrs by SRB assay; type: functional; details: DU-145, 48 h; for CC50: read-out: LC50 (the source's name); how it was run: as §1
[6] = (§2) Growth inhibition of human NHDF cells after 48 hrs by SRB assay; type: cell-based; details: NHDF cells; how it was run: as §1
[7] = tested on: NHDF; experiment: as §2; type: cell-based; details: nhdf, 48 h; how it was run: as §1
[8] = Growth inhibition of human MSC cells after 48 hrs by SRB assay; type: cell-based; how it was run: as §1
[9] = tested on: MCF7; experiment: Growth inhibition of human MCF7 cells after 48 hrs by SRB assay; type: functional; details: MCF7, 48 h; for CC50: read-out: LC50 (the source's name); how it was run: as §1
[10] = tested on: HL-60(TB); experiment: Growth inhibition of human HL-60(TB) cells after 48 hrs by SRB assay; type: functional; details: HL-60, 48 h; for CC50: read-out: LC50 (the source's name)
How it was run: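 Cells kept in RPMI 1640 with 5% FCS at 37 °C, 5% CO2, and seeded 24 h before dosing. Compound given from DMSO at 10-fold dilutions, 100 to 0.01 μM, for 48 h. Cells fixed with TCA, stained with SRB, absorbance read at 540 nm. GI50 taken from a time-zero plate.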

[11] = tested on: HCT-15; experiment: Growth inhibition of human HCT15 cells after 48 hrs by SRB assay; type: functional; details: HCT-15, 48 h; for CC50: read-out: LC50 (the source's name); how it was run: as §1
[12] = tested on: PC-3; experiment: Growth inhibition of human PC3 cells after 48 hrs by SRB assay; type: functional; details: PC-3, 48 h; for CC50: read-out: LC50 (the source's name); how it was run: as §1
[13] = tested on: MIA PaCa-2; experiment: Growth inhibition of human MIAPaCa2 cells after 48 hrs by SRB assay; type: functional; details: MIA PaCa-2, 48 h; for CC50: read-out: LC50 (the source's name); how it was run: as §1
[14] = (§3) Growth inhibition of human HUVEC cells after 48 hrs by SRB assay; type: cell-based; details: HUVEC cells; how it was run: as §1
[15] = tested on: HUVEC; experiment: as §3; type: cell-based; details: huvec, 48 h; how it was run: as §1
[16] = Displacement of [3H]1,3-di-otolylguanidine from sigma 2 receptor in rat cerebral cortex membranes; type: cell membranes, Membrane
How it was run: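 Rat cerebral cortex membranes incubated with 5 nM [3H]DTG plus 300 nM (+)-pentazocine to mask σ1 sites, together with a range of test concentrations, 2 h at 22 °C in Tris-HCl, pH 7.4. Nonspecific binding defined with 10 μM haloperidol.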

[17] = tested on: IGROV-1; experiment: Growth inhibition of human IGROV1 cells after 48 hrs by SRB assay; type: functional; details: IGROV-1, 48 h; how it was run: as §1
[18] = target: Sigma non-opioid intracellular receptor 1 (Homo sapiens, UniProt Q99720); experiment: Displacement of [3H]-(+)-pentazocine from sigma 1 receptor in human Jurkat cell membrane; type: cell membranes
How it was run: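 Jurkat cell membranes incubated with 8 nM [3H](+)-pentazocine and a range of test concentrations for 2 h at 22 °C in Tris-HCl buffer, pH 7.4. Nonspecific binding defined with 10 μM haloperidol. Run in triplicate.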

Sigma non-opioid intracellular receptor 1, sequence (Q99720 whole entry): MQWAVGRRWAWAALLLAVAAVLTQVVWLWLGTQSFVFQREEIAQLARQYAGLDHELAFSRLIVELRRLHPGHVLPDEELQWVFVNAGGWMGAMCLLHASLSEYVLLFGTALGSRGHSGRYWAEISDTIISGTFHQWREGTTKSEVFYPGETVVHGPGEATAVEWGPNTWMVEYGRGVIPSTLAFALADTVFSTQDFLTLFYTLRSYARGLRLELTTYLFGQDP

| SMILES | GI50 [2] [µM] | LC50 [2] [µM] | TGI [2] [µM] | GI50 [3] [µM] | TGI [3] [µM] | CC50 [3] [µM] | GI50 [4] [µM] | TGI [4] [µM] | CC50 [4] [µM] | GI50 at 48 h [6] [µM] | LC50 [7] [µM] | TGI [7] [µM] | TGI [8] [µM] | GI50 [9] [µM] | TGI [9] [µM] | CC50 [9] [µM] | GI50 [11] [µM] | TGI [11] [µM] | CC50 [11] [µM] | GI50 [12] [µM] | also measured |
| --- | --- | --- | --- | --- | --- | --- | --- | --- | --- | --- | --- | --- | --- | --- | --- | --- | --- | --- | --- | --- | --- |
| CCN1CCN(Cc2ccc(C(c3ccccc3)C34CC5CC(CC(C5)C3)C4)cc2)CC1 (stereo unspecified) | 4.33 | 0.00935 | 6.84 | 4.33 | 7.8 | 0.0685 | 5.9 | 24.3 | 0.0902 | 6.59 | 100 | 66.8 | 4.61 | 2.26 | 5.92 | 0.00958 | 3.36 | 6.36 | 0.0094 | 7 | GI50 [1]: 18.1 µM; TGI [1]: 43.8 µM; CC50 [1]: 0.07 µM; GI50 [5]: 5.73 µM; TGI [5]: 46.1 µM; CC50 [5]: 0.1 µM; GI50 [10]: 0.00433 µM; TGI [10]: 0.00775 µM; CC50 [10]: 0.1 µM; TGI [12]: 7.9 µM; CC50 [12]: 0.0624 µM; GI50 [13]: 8.24 µM; TGI [13]: 43.7 µM; CC50 [13]: 0.0886 µM; GI50 at 48 h [14]: 1.14 µM; LC50 [15]: 9.54 µM; TGI [15]: 5.34 µM |
| c1ccc(C(c2ccc(CN3CCCCC3)cc2)C23CC4CC(CC(C4)C2)C3)cc1 (stereo unspecified) | 15.8 | 0.0874 | 51.6 | 8.6 | 40.2 | 0.0758 | 7.46 | 38.4 | 0.0822 | 23.7 | 81.19 | 52.5 | 20.1 | 8.89 | 43 | 0.0806 | 8.8 | 79 | 0.1 | 6.07 | GI50 [1]: 31.1 µM; TGI [1]: 60.8 µM; CC50 [1]: 0.0915 µM; GI50 [5]: 8.98 µM; TGI [5]: 47.3 µM; CC50 [5]: 0.089 µM; GI50 [10]: 0.00591 µM; TGI [10]: 0.0729 µM; CC50 [10]: 0.1 µM; TGI [12]: 26.2 µM; CC50 [12]: 0.0813 µM; GI50 [13]: 7.98 µM; TGI [13]: 43.2 µM; CC50 [13]: 0.0813 µM; GI50 at 48 h [14]: 5.11 µM; LC50 [15]: 72.47 µM; TGI [15]: 21.7 µM |
| c1ccc(C(c2ccc(CN3CCNCC3)cc2)C23CC4CC(CC(C4)C2)C3)cc1 (stereo unspecified) | 4.3 | 0.00951 | 6.9 | 3.41 | 5.92 | 0.00843 | 3.51 | 6.17 | 0.00884 | 3.66 | 9.73 | 6.69 | 3.14 | 2.45 | 5.51 | 0.00857 | 3.28 | 5.76 | 0.00824 | 3.89 | GI50 [5]: 4.23 µM; TGI [5]: 17.8 µM; CC50 [5]: 0.0392 µM; GI50 [10]: 0.00448 µM; TGI [10]: 0.00759 µM; CC50 [10]: 0.1 µM; TGI [12]: 7.52 µM; CC50 [12]: 0.0692 µM; GI50 at 48 h [14]: 2.91 µM; LC50 [15]: 17.43 µM; TGI [15]: 5.98 µM |
| CN1CCN(CCc2ccc(C(c3ccccc3)C34CC5CC(CC(C5)C3)C4)cc2)CC1 (stereo unspecified) | 5.76 | 0.1 | 19.9 | 3.37 | 6.09 | 0.00881 | 3.69 | 6.36 | 0.00902 | 4.18 | 100 | 8.07 | 6.39 | 2.77 | 5.7 | 0.0086 | 4.64 | 8.26 | 0.1 | 4.57 | GI50 [1]: 17.4 µM; TGI [1]: 29.3 µM; CC50 [1]: 0.0624 µM; IC50 [16]: 0.0801 µM; GI50 [17]: 4.29 µM; TGI [17]: 8.93 µM; CC50 ([17]; read-out: LC50 (the source's name)): 0.0136 µM; IC50 [18]: 0.0029 µM; TGI [12]: 9 µM; CC50 [12]: 0.0135 µM; GI50 [13]: 7.5 µM; TGI [13]: 36 µM; CC50 [13]: 0.0762 µM; GI50 at 48 h [14]: 3.32 µM; LC50 [15]: 9.6 µM; TGI [15]: 6.46 µM |
